Reference: ChEMBL document CHEMBL1124769, “Retinobenzoic acids. 5. Retinoidal activities of compounds having a trimethylsilyl or trimethylgermyl group(s) in human promyelocytic leukemia cells HL-60” (1990)

Legend:
[1] = system: HL-60; assay: Ability to induce differentiation of human promyelocytic leukemia cell line HL-60 to mature granulocytes.; format: functional; conditions: for EC50: read-out: ED50 (the source's name)
Summary of the method: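 HL-60 cells in RPMI1640 with 5% FCS, penicillin G and streptomycin, at 37 °C in 5% CO2. Seeded at ~8 × 10^4 cells/mL and exposed 4 days to compound from a 0.2 mM ethanol stock (final ethanol <0.5%, ethanol-only controls). Read by Wright-Giemsa differential counts and NBT reduction (0.2% NBT plus TPA, 20 min, 37 °C), ≥200 cells each. ED50 from NBT data (van der Waerden method).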

[2] = system: HL-60; assay: Relative activity against human promyelocytic leukemia HL-60 cells.; format: functional
Summary of the method: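 Relative activity was computed as ED50 of retinoic acid ÷ ED50 of test compound × 100. Both ED50s came from concurrent 4-day HL-60 NBT-reduction differentiation assays spanning 5 orders of magnitude in concentration, each run at least twice. Values are representative ones or means.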

| EC50 [1] | Compound | Relative activity [2] | ED50 [1] |
| --- | --- | --- | --- |
| 680 nM | CC(C)c1cccc(NC(=O)c2ccc(C(=O)O)cc2)c1 | – | – |
| – | 4-[3-(2,5-Bis-trimethylgermanyl-phenyl)-3-oxo-propenyl]-benzoic acid (Ch55G) | 1000 | 0.21 nM |
| 700 nM | CC(C)(C)c1cccc(NC(=O)c2ccc(C(=O)O)cc2)c1 | 0.32 | – |
| 9.2 nM | C[Si](C)(C)c1cc(C(=O)Nc2ccc(C(=O)O)cc2)cc([Si](C)(C)C)c1 [AMSILAROTENE] | 52.7 | – |
| 30 nM | C[Si](C)(C)c1cc(NC(=O)c2ccc(C(=O)O)cc2)cc([Si](C)(C)C)c1 | 13 | – |
| 1 nM | C[Si](C)(C)c1cccc(/C=C/c2ccc(C(=O)O)cc2)c1 | 85 | – |
| 44 nM | C[Si](C)(C)c1cccc(C(=O)/C=C/c2ccc(C(=O)O)cc2)c1 | 1.8 | – |
| – | 4-[3-Oxo-3-(3-trimethylgermanyl-phenyl)-propenyl]-benzoic acid (Ch60G) | 4.5 | 40 nM |
| – | CC(C)(C)c1cccc(/C=C/c2ccc(C(=O)O)cc2)c1 | 13 | – |
| – | N-(3,5-Bis-trimethylgermanyl-phenyl)-terephthalamic acid (Am55G) | 15 | 42 nM |
| 170 nM | CCc1ccc(C(=O)/C=C/c2ccc(C(=O)O)cc2)cc1CC | – | – |
| 2.4 nM | CC1=C(/C=C/C(C)=C/C=C/C(C)=C/C(=O)O)C(C)(C)CCC1 [TRETINOIN] | 100 | – |
| 36 nM | CC(C)(C)c1cc(NC(=O)c2ccc(C(=O)O)cc2)cc(C(C)(C)C)c1 | 15 | – |
| 0.79 nM | CC1(C)CCC(C)(C)c2cc(NC(=O)c3ccc(C(=O)O)cc3)ccc21 [TAMIBAROTENE] | – | – |
| 160 nM | CC(C)(C)c1cccc(C(=O)/C=C/c2ccc(C(=O)O)cc2)c1 | 0.81 | – |
| 85 nM | C[Si](C)(C)c1cccc(NC(=O)c2ccc(C(=O)O)cc2)c1 | 2.4 | – |
| 48 nM | CC(C)(C)c1cc(C(=O)Nc2ccc(C(=O)O)cc2)cc(C(C)(C)C)c1 | 5.6 | – |
| – | CC(C)(C)c1ccc(C(=O)/C=C/c2ccc(C(=O)O)cc2)cc1 | 3.9 | – |
| 0.14 nM | C[Si](C)(C)c1cc(C(=O)/C=C/c2ccc(C(=O)O)cc2)cc([Si](C)(C)C)c1 | 860 | – |
| – | CC(C)(C)c1cc(C(=O)/C=C/c2ccc(C(=O)O)cc2)cc(C(C)(C)C)c1 | 640 | – |
